The text below walks through data of the M2OR odorant receptor database.

Molecules are shown by their SMILES.

In this assay the target is T1, OR10J5 (Homo sapiens) (UniProt Q8NHC4).
T1 sequence (whole entry): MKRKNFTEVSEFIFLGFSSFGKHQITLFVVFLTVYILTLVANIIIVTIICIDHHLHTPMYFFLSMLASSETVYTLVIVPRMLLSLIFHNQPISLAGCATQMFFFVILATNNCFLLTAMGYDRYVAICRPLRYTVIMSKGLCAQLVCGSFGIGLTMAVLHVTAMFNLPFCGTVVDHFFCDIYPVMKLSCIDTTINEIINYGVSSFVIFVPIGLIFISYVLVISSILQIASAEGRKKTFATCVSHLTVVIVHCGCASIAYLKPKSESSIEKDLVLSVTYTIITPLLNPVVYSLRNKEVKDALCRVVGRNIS
Particulars: stereoisomer not certain. In a few lines:
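Each entry records the cell line, G-protein, co-transfected protein and tags used. Methods varied with the source, often transient luciferase assays in mammalian cell lines. A receptor–molecule pair is called responsive (active) if the original authors judged its signal statistically different from baseline and non-responsive (inactive) otherwise.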

In the case of `CCCCCCCO`, the “odorant receptor agonist call” value was “inactive”.
